Screens deposited in PubChem BioAssay by several laboratories.
SMARCA2 act: increases SMARCA2 function in MMTV reporter cells; MG213 cells, MMTV-luciferase reporter, dexamethasone, overnight; activation, % at 9.1 µM; 1% of 370,000 active; AID 652017; in the data active = activation above about 7.8%
CFTR F508del cor: CFTR F508del correction in bronchial cells; CFBE cells, YFP halide quenching; stimulated with forskolin plus potentiator P3; % fluorescence drop versus neutral controls; activity (quench increase), % at 7.58 µM; 0.36% of 350,000 active; AID 720511;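 active = mean added fluorescence quench of at least 8% versus neutral control, with both replicates also reaching 8%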;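 also: cells transiently co-express mutant CFTR-F508del with the halide-sensitive YFP; corrector assay measuring rescue of mutant channel to the surface after 24 h compound exposure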
MC4R antagonist: human MC4R antagonism in cAMP assay. MC4R-expressing cells, MTII-stimulated cAMP, LANCE TR-FRET. inhibition, % at 6.5 µM. 0.48% of 360,000 active;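 active = inhibition above its plate's cutoff, the mean of tested wells on that plate plus 3 SD, cut at about 29% in these data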
Target sequence (P32245 whole entry, looked up): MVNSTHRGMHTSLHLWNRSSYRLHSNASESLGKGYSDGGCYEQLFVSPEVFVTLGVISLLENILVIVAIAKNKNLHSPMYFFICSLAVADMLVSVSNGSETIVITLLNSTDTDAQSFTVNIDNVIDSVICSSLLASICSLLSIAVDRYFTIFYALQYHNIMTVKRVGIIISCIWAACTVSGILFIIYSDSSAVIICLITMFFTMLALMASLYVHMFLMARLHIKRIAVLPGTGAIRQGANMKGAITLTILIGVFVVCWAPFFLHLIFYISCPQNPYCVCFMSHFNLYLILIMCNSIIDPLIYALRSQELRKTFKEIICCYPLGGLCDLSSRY
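Test system: U2OS cells stably expressing human melanocortin 4 receptor (MC4R); also added: Melanotan II challenge; compound: 6.5 µM single dose; timing: 30-min compound preincubation, 1-h Melanotan II challenge, 1-h detection, room temperature; signal: Eu-cAMP/anti-cAMP TR-FRET, emission 671 nm; repeats: one well per compound, no replicates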
MC4R ag barr: activates human MC4R beta-arrestin recruitment; AID 540308; 0.98% of 360,000 active; activation, % at 8.9 µM; P32245; U2OS MC4R beta-arrestin complementation, luminescence; percent of melanotan II response, DMSO zero;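 active = activation above a per-plate cutoff, the mean activation of sample wells on that plate plus 3 SD, cut at about 8% in these data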
SMARCA2 conf: confirmation of SMARCA2 (BRM) function activators; shares compounds with SMARCA2 act; MG213 cells, MMTV-luciferase with dexamethasone, luminescence, overnight; MG213 cells expressing E1A, Rb sequestered; DMSO wells 0%, reference activator 100%; activation, % at 9.1 µM; 30% of 3,500 active;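 active = activation above its plate's cutoff, the mean activation of tested wells plus 3 SD, cut at about 7.9% in these data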
GAL4-VP16 Luc: GAL4-VP16 reporter activation counter-screen; shares compounds with SMARCA2 act; 41% of 3,500 active; HEK293 GAL4-VP16 pG5luc reporter, luciferase luminescence; scaled: DMSO wells 0%, SAHA wells 100%; activation, % at 9.1 µM;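 active = activation above the solvent-only control well mean plus 3 SD, averaged across control plates, cut at about 5.2% in these data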
Large screens that a line does not name were inactive (follow-up assays come after a bar, where shown). This is a sample that favours compounds with a hit; in the whole collection about 2.1% have one here.

C[C@H](CO)N1C[C@H](C)[C@H](CN(C)S(=O)(=O)c2ccc(Cl)cc2)OCCCC[C@H](C)Oc2ccc(NC(=O)C3CCCCC3)cc2C1=O	none (no result: SMARCA2 act, MC4R antagonist, MC4R ag barr)
CNC(=O)C[C@@H]1CC[C@H]2[C@@H](COC[C@H](O)CN2S(=O)(=O)c2ccccc2Cl)O1	none (no result: SMARCA2 act, MC4R antagonist, MC4R ag barr)
N#CC1(NC(=O)COC(=O)/C=C/c2ccc3ccccc3n2)CCCCC1	SMARCA2 act 9.4 | SMARCA2 conf 8.3 | GAL4-VP16 Luc inactive
O=C(NC(=S)NC(=O)c1ccccc1F)c1ccccc1F	SMARCA2 act 10.0 | SMARCA2 conf inactive | GAL4-VP16 Luc inactive
COc1ccc(NC(=O)N(C)C[C@@H]2Oc3ncc(-c4ccc(C#N)cc4)cc3C(=O)N([C@@H](C)CO)C[C@@H]2C)cc1	none (no result: SMARCA2 act, MC4R antagonist, MC4R ag barr)
CCOc1ccc(-c2ccc(SCC(=O)NC3CCCCC3)nn2)cc1	SMARCA2 act 8.5 | SMARCA2 conf inactive | GAL4-VP16 Luc 8.9
Cc1nc2cc3nc(C)sc3cc2s1	SMARCA2 act 9.0 (no result: CFTR F508del cor) | SMARCA2 conf 8.7 | GAL4-VP16 Luc 6.7
COC(=O)c1ccc(Cn2c(O)c(N=O)c3ccccc32)o1	none (no result: CFTR F508del cor)
Cc1cc(C(=O)NC2CCCCC2)c(C)n1-c1ccc(F)cc1	SMARCA2 act 8.0 (no result: CFTR F508del cor) | SMARCA2 conf inactive | GAL4-VP16 Luc 10.7
O=C(COC(=O)CCc1c[nH]c2ccccc12)Nc1cc([N+](=O)[O-])ccc1Cl	none (no result: CFTR F508del cor)
Cc1ccccc1C(=O)NNC(=O)c1ccc(Br)cc1	SMARCA2 act 9.0 | SMARCA2 conf inactive | GAL4-VP16 Luc 5.5
Nc1nc(SCC(=O)N2CCCc3ccccc32)[nH]c(=O)c1-c1ccccc1	SMARCA2 act 11 | SMARCA2 conf inactive | GAL4-VP16 Luc inactive
COC(=O)CC1COc2ccccc2N1C(=O)c1cccc(Cl)c1 (configuration not stated)	none (no result: CFTR F508del cor)
CCOc1ccc(NS(=O)(=O)c2cc(OC)ccc2OC)cc1	none
N#C/C(=C\c1ccncc1)c1nc2ccccc2o1	none
COC(=O)c1sc2nc(-c3ccco3)ccc2c1N	SMARCA2 act 8.0 (no result: CFTR F508del cor) | SMARCA2 conf 14 | GAL4-VP16 Luc 6.5
C[C@@H]1CN([C@@H](C)CO)C(=O)Cc2cc(N(C)C)ccc2O[C@H]1CN(C)Cc1ccc(C(=O)Nc2ccccc2N)cc1	none (no result: SMARCA2 act, MC4R antagonist, MC4R ag barr)
C[C@@H]1CN([C@H](C)CO)C(=O)c2cc(NC(=O)Nc3ccc(C(F)(F)F)cc3)ccc2O[C@H]1CN(C)C(=O)Nc1ccc(C(F)(F)F)cc1	none (no result: SMARCA2 act, MC4R antagonist, MC4R ag barr)
COc1ccc(N2C(=O)CSC23C(=O)Nc2ccccc23)cc1 (configuration not stated)	SMARCA2 act 8.6 (no result: CFTR F508del cor) | SMARCA2 conf inactive | GAL4-VP16 Luc inactive
COc1ccc(-c2cc3ccc(O)cc3oc2=O)cc1OC	SMARCA2 act 8.5 | SMARCA2 conf inactive | GAL4-VP16 Luc inactive
CC(=O)c1cnc2nc(SCc3ccccc3)nn2c1C	SMARCA2 act 11 | SMARCA2 conf inactive | GAL4-VP16 Luc 10
Cc1cc(C)c(S(=O)(=O)N2CCOC23CCN(S(C)(=O)=O)CC3)c(C)c1	SMARCA2 act 14 | SMARCA2 conf inactive | GAL4-VP16 Luc inactive
O=C(C[C@@H]1CC[C@H](NC(=O)c2cccc(F)c2)[C@@H](CO)O1)NCc1ccccc1	none (no result: SMARCA2 act, MC4R antagonist, MC4R ag barr)
CC(C(=O)N1CCc2ccccc2C1)N(c1ccccc1)S(C)(=O)=O (configuration not stated)	none
Cc1cc(C(=O)O/N=C(\N)c2ccncc2)ccc1[N+](=O)[O-]	SMARCA2 act 14.1 | SMARCA2 conf inactive | GAL4-VP16 Luc 5.2
CO[C@@H]1CN(C)C(=O)c2cc(NS(=O)(=O)c3ccccc3C)ccc2OC[C@H](C)N(S(C)(=O)=O)C[C@H]1C	none (no result: SMARCA2 act, MC4R antagonist, MC4R ag barr)
CC(=O)Oc1ccc(C2=Cc3ccc(OC(C)=O)cc3OC2C)cc1 (configuration not stated)	SMARCA2 act 8.2 | SMARCA2 conf 8.0 | GAL4-VP16 Luc 6.5
COc1cccc2cc(NC(=O)C3CCCCC3)c(=O)oc12	SMARCA2 act 12 (no result: CFTR F508del cor) | SMARCA2 conf 7.8 | GAL4-VP16 Luc 10
Oc1csc(Cc2nc(-c3ccc(-c4ccccc4)cc3)cs2)n1	none (no result: CFTR F508del cor)
CN(C)c1ccc(-c2ccc3c(=O)c4ccccc4n(C)c3c2)cn1	SMARCA2 act 8.5 | SMARCA2 conf 9.8 | GAL4-VP16 Luc 10.8
CCOC(=O)c1[nH]c2cc(OC)c(OC)cc2c1NC(=O)c1nonc1C	SMARCA2 act 9.9 (no result: CFTR F508del cor) | SMARCA2 conf inactive | GAL4-VP16 Luc inactive
CC1=C([C@H](O)c2ccccc2)[C@H](CO)n2c(=O)n(-c3ccccc3)c(=O)n2C1	none (no result: SMARCA2 act, MC4R antagonist, MC4R ag barr)
O=c1c2ccccc2oc2c1oc1ccccc12	SMARCA2 act 14 | SMARCA2 conf inactive | GAL4-VP16 Luc 9.0
CCOC(=O)c1nn(-c2ccc3ccccc3c2)cc1O	SMARCA2 act 8.2 | SMARCA2 conf inactive | GAL4-VP16 Luc 5.6
C[C@H](CO)N1C[C@H](C)[C@@H](CN(C)Cc2ccc3c(c2)OCO3)OCCCC[C@H](C)Oc2ccc(NS(=O)(=O)c3cn(C)cn3)cc2C1=O	none (no result: SMARCA2 act, MC4R antagonist, MC4R ag barr)
CC=Cc1ccc2n(c1=O)C[C@@H]1[C@@H](CO)[C@H](C(=O)Nc3ccc(-c4ccccc4)cc3)N(CCC)[C@H]21 (mixture of isomers)	none (no result: SMARCA2 act, MC4R antagonist, MC4R ag barr)
COc1ccc(C(NC(=O)c2ccco2)c2ccc(OC)c(OC)c2)cc1OC	SMARCA2 act 9.0 | SMARCA2 conf inactive | GAL4-VP16 Luc inactive
Cc1ccc(-n2c(=O)cc(N3CC(C)CC(C)C3)[nH]c2=O)cc1 (configuration not stated)	none (no result: CFTR F508del cor)
COc1ccc(OC)c2nc(-c3ccc4c(c3)OCO4)ccc12	SMARCA2 act 8.6 | SMARCA2 conf inactive | GAL4-VP16 Luc 16
CNC[C@H]1Oc2cc(C#CC3(O)CCCC3)ccc2S(=O)(=O)N([C@@H](C)CO)C[C@H]1C	none (no result: SMARCA2 act, MC4R antagonist, MC4R ag barr)
CCCCn1c(N)c(N(CCOC)C(=O)C(C)Oc2ccc(Cl)cc2)c(=O)[nH]c1=O (configuration not stated)	none
COc1ccc(NC(=O)Nc2ccc3c(c2)C(=O)N([C@H](C)CO)C[C@H](C)[C@@H](CN(C)CC2CCCCC2)O3)cc1	none (no result: SMARCA2 act, MC4R antagonist, MC4R ag barr)
COc1ccc(-c2cc(C)no2)cc1S(=O)(=O)Nc1ccc(NC(C)=O)cc1	SMARCA2 act 8.7 | SMARCA2 conf inactive | GAL4-VP16 Luc inactive
N/C(=N\OC(=O)c1ccccc1Cl)c1cccnc1	SMARCA2 act 8.8 (no result: CFTR F508del cor) | SMARCA2 conf 18.0 | GAL4-VP16 Luc 7.8
O=C(CSc1nnc(Cc2ccccc2)o1)NCCc1ccccc1	SMARCA2 act 8.2 | SMARCA2 conf inactive | GAL4-VP16 Luc inactive
Cc1ccc(O)c(NC(=O)C2CCCN2C(=O)OCc2ccccc2)c1 (configuration not stated)	SMARCA2 act 9.6 | SMARCA2 conf inactive | GAL4-VP16 Luc inactive
Cc1sc2nc(C(C)C)nc(SCC(=O)NC3CC3)c2c1C	none
COc1ccccc1C(=O)Nc1nnc(SCC(=O)NC2CCCC2)s1	none (no result: SMARCA2 act, CFTR F508del cor)
O=C(C[C@H]1C[C@H]2c3cc(NC(=O)CC4CC4)ccc3O[C@H]2[C@@H](CO)O1)NCC(F)(F)F	none (no result: SMARCA2 act, MC4R antagonist, MC4R ag barr)
Cc1oncc1C(=O)Nc1ccc2ccccc2c1	SMARCA2 act 9.1 | SMARCA2 conf 9.3 | GAL4-VP16 Luc inactive
